# Laboratory results as given in ChEMBL document CHEMBL1143581, “Cationic chalcone antibiotics. Design, synthesis, and mechanism of action” (2005).
# Active and inactive are the calls of the source. No cut-off for these calls is given here.
# Legend:
# Enterococcus faecium [1] = assay: Minimum inhibitory concentration against Enterococcus faecium 17501 (vancomycin-resistant clinical isolate); type: functional
# Enterococcus faecium [2] = assay: Minimum inhibitory concentration against Enterococcus faecium […]; type: functional
# Staphylococcus aureus [3] = assay: Minimum inhibitory concentration against Staphylococcus aureus ATCC 33591 (resistant to methicillin); type: functional
# [4] = Percent lysis of human erythrocytes after exposed to test compound was measured as hemolysis; type: functional
# Staphylococcus aureus [5] = assay: Effect on bacterial membrane integrity was determined by using SYTO9 green fluorescent […]; type: functional, Bacteria
# Procedure, shortened: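 Incubated 15 min at 37 °C with agitation, then resuspended to OD600 ~0.4 and stained with BacLight (SYTO-9/propidium iodide) 15 min dark. Excitation 485 nm, emission 530/630 nm; green/red ratio normalized to untreated control.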
# Escherichia coli [6] = assay: Minimum inhibitory concentration against Escherichia coli ATCC 25922; type: functional
# Procedure, shortened: (§1)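 Broth microdilution per NCCLS in Mueller-Hinton medium, run in triplicate, with an added uninoculated compound dilution series in case of precipitation. MIC read as the lowest concentration preventing visible growth; reported values are the mean of three experiments.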
# Escherichia coli [7] = assay: (§2) Minimum inhibitory concentration against Escherichia coli ATCC 25922; NA=not active; type: functional, organism-based
# Enterococcus faecium [8] = assay: Minimum inhibitory concentration against Enterococcus faecium […]; NA=not active; type: functional, organism-based; procedure, shortened: as §1
# Enterococcus faecium [9] = assay: Minimum inhibitory concentration against Enterococcus faecium 17501 (vancomycin-resistant clinical isolate); NA=not active; type: functional, organism-based
# Staphylococcus aureus [10] = assay: Minimum inhibitory concentration against Staphylococcus aureus ATCC 33591 (resistant to methicillin); NA=not active; type: functional, organism-based
# Escherichia coli [11] = assay: as §2; type: functional, organism-based; procedure, shortened: as §1; remark: listed apart in the source
SMILES,MIC (Enterococcus faecium [1]) [µM],MIC (Enterococcus faecium [2]) [µM],MIC (Staphylococcus aureus [3]) [µM],MIC (Escherichia coli [6]) [µM],other results
COc1ccc(C(=O)/C=C/c2cc(-c3ccccc3)ccc2OCCN(C)C)c(F)c1,10,10,5,,
CN(C)CCOc1ccc(C(=O)/C=C/c2ccc(Cl)cc2Cl)cc1,40,40,40,,Hemolysis [4]: 100%; Membrane integrity (Staphylococcus aureus [5]): 0%
Cc1cc(C)cc(-c2ccc(OCCN(C)C)c(/C=C/C(=O)c3ccc(OCCN(C)C)cc3)c2)c1,10,20,10,40,
CN(C)CCNc1cccc(C(=O)/C=C/c2cc(N3CCN(C)CC3)ccc2-c2ccccc2)c1,75,75,75,,MIC (Escherichia coli [7]): inactive
CN(C)CCNc1ccc(C(=O)/C=C/c2ccc(Oc3ccccc3)cc2)cc1,20,5,20,,
Cc1cc(C)cc(-c2ccc(OCCN(C)C)c(/C=C/C(=O)c3ccc(N)cc3)c2)c1,10,20,10,,MIC (Escherichia coli [7]): inactive
CN(C)CCNc1ccc(C(=O)/C=C/c2ccccc2)cc1,,,300,,MIC (Enterococcus faecium [8]): inactive; MIC (Enterococcus faecium [9]): inactive
COc1ccc(C(=O)/C=C/c2cc(-c3ccccc3C(F)(F)F)ccc2N2CCN(C)CC2)c(F)c1,10,20,5,,
COc1ccc(C(=O)/C=C/c2cc(-c3cccnc3)ccc2N2CCN(C)CC2)c(F)c1,75,75,75,,
COc1ccc(C(=O)/C=C/c2cc(-c3cccc(CO)c3)ccc2N2CCN(C)CC2)c(F)c1,,,,,MIC (Staphylococcus aureus [10]): inactive; MIC (Enterococcus faecium [8]): inactive; MIC (Enterococcus faecium [9]): inactive
COc1ccc(C(=O)/C=C/c2cc(-c3ccccc3OC)ccc2N2CCCN(C)CC2)c(F)c1,10,20,10,,
CN(C)CCNc1cccc(C(=O)/C=C/c2cc(-c3ccccc3)ccc2N2CCN(C)CC2)c1,20,40,20,20,
COc1ccc(C(=O)/C=C/c2cc(C)ccc2OCCN(C)C)c(F)c1,150,150,75,,
COc1ccc(C(=O)/C=C/c2cc(C(C)(C)C)ccc2OCCN(C)C)c(F)c1,20,20,10,,
COc1ccc(C(=O)/C=C/c2cc(-c3cccc(C(F)(F)F)c3)ccc2N2CCN(C)CC2)c(F)c1,5,10,5,,
O=C(O)c1cn(C2CC2)c2cc(N3CCNCC3)c(F)cc2c1=O [CIPROFLOXACIN],,,2,,Hemolysis [4]: 0%; Membrane integrity (Staphylococcus aureus [5]): 102%
CN(C)CCNc1cccc(C(=O)/C=C/c2ccc(-c3ccccc3)cc2N2CCN(C)CC2)c1,40,40,20,40,
CN(C)CCNc1cccc(C(=O)/C=C/c2cc(-c3ccccc3)cc(N3CCN(C)CC3)c2)c1,40,40,20,75,
Cc1cc(C)cc(-c2ccc(OCCN(C)C)c(/C=C/C(=O)c3cccc(NCCN(C)C)c3)c2)c1,10,10,5,20,
CN(C)CCNc1ccc(C(=O)/C=C/c2ccc(Cl)cc2)cc1,75,75,75,,
Cc1cc(C)cc(-c2ccc(OCCN(C)C)c(/C=C/C(=O)c3ccccc3N)c2)c1,5,10,5,,MIC (Escherichia coli [11]): inactive
Cc1cc(C)cc(-c2ccc(OCCN(C)C)c(/C=C/C(=O)c3ccc(CN(C)C)cc3)c2)c1,10,20,5,20,
CCCCN(CCCC)c1ccc(/C=C/C(=O)c2ccc(NCCN(C)C)cc2)cc1,10,10,10,,
COc1ccc(C(=O)/C=C/c2cc(-c3ccccc3OC)ccc2OCCN(C)C)c(F)c1,10,10,10,,
Cc1cc(C)cc(-c2ccc(OCCN(C)C)c(/C=C/C(=O)c3cccc(CN(C)C)c3)c2)c1,10,10,10,40,
Cc1cc(C)cc(-c2ccc(OCCN(C)C)c(/C=C/C(=O)c3ccccc3OCCN(C)C)c2)c1,10,10,10,40,
